Laboratory results as given in ChEMBL document CHEMBL3102735, “Enhancing the pharmacodynamic profile of a class of selective COX-2 inhibiting nitric oxide donors” (Bioorg Med Chem, 2014).

What was measured:
[1] = target: T1, Prostaglandin G/H synthase 2 (Mus musculus) (UniProt Q05769); assay: Inhibition of LPS-induced COX-2 in mouse J774 cells using arachidonic acid as substrate assessed as inhibition of prostaglandin E2 production at 10 uM preincubated for 15 mins followed by substrate addition measured after 30 mins by RIA; format: cell-based
T1 sequence (whole entry): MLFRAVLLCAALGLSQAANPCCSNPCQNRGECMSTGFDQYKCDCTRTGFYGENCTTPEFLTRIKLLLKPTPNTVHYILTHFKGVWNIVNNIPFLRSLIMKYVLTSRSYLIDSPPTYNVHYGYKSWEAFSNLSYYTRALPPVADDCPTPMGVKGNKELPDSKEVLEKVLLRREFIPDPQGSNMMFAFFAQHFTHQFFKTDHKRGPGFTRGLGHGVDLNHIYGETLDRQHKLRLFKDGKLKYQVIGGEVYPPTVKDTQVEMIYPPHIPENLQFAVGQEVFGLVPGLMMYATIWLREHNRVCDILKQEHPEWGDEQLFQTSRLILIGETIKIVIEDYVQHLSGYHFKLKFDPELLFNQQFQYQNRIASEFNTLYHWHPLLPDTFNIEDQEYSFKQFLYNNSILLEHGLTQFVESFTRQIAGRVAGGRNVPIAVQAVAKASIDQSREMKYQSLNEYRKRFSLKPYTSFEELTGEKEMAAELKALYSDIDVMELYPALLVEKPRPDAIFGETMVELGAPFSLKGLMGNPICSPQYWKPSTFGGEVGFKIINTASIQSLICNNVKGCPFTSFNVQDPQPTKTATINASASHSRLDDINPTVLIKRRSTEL

[2] = target: T2, Prostaglandin G/H synthase 1 (Mus musculus) (UniProt P22437); assay: Inhibition of COX-1 in mouse J774 cells using arachidonic acid as substrate assessed as inhibition of prostaglandin E2 production at 10 uM preincubated for 15 mins followed by substrate addition measured after 30 mins by RIA; format: cell-based
T2 sequence (whole entry): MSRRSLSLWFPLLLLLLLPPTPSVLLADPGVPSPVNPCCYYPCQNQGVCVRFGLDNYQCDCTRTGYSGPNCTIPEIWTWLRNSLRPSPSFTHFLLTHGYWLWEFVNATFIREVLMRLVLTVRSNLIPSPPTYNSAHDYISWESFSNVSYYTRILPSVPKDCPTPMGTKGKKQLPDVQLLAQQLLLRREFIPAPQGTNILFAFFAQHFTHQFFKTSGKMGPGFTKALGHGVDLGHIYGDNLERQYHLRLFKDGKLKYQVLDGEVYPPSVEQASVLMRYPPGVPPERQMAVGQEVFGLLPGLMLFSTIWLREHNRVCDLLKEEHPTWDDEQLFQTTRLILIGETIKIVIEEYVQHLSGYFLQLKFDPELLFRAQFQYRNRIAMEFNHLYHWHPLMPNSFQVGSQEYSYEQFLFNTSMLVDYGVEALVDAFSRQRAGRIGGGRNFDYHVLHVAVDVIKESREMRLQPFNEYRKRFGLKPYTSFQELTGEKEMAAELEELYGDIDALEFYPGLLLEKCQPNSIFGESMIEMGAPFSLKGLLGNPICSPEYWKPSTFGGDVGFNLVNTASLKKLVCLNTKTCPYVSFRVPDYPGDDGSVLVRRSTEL
Outline: (§1)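 J774 murine macrophages pretreated 15 min with compound (10 µM; lower concentrations 0.01–1 µM where needed), then incubated 30 min at 37 °C with 15 µM arachidonic acid; supernatant PGE2 measured by RIA. Triplicate wells, mean of three experiments of percent inhibition versus control; IC50 by sigmoidal fit.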

J774 = assay: Selectivity index, ratio of IC50 for COX-1 to IC50 for COX-2 in mouse J774 cells; format: cell-based
Outline: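 J774 macrophages stimulated 24 h with E. coli LPS (10 µg/mL) to induce COX-2, with or without compound (0.01–10 µM); supernatant PGE2 by RIA. Triplicate wells, three experiments, percent inhibition versus control, IC50 by sigmoidal fit; selectivity as COX-1/COX-2 IC50 ratio.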

[3] = target: T3, Prostaglandin G/H synthase 1 (Mus musculus, UniProt P22437); assay: Inhibition of COX-1 in mouse J774 cells using arachidonic acid as substrate assessed as inhibition of prostaglandin E2 production preincubated for 15 mins followed by substrate addition measured after 30 mins by RIA; format: cell-based; outline: as §1
T3 sequence (P22437 whole entry): T2 sequence (whole entry)

[4] = target: T4, Prostaglandin G/H synthase 2 (Mus musculus, UniProt Q05769); assay: Inhibition of LPS-induced COX-2 in mouse J774 cells using arachidonic acid as substrate assessed as inhibition of prostaglandin E2 production preincubated for 15 mins followed by substrate addition measured after 30 mins by RIA; format: cell-based
T4 sequence (Q05769 whole entry): T1 sequence (whole entry)

Mus musculus [5] = assay: Analgesic activity in Swiss albino mouse assessed as reduction of acetic acid-induced writhing at 40 mg/kg, po measured every 10 mins after 5 mins of administration relative to control; format: functional; parameters: scale not given: the % may be the effect or the level left
Outline: (§2)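 Male Swiss albino mice (23–25 g), compound given orally in CMC vehicle; writhing induced by 0.6% acetic acid (10 mL/kg) ip. Stretching movements counted for 10 min, starting 5 min after administration; percent reduction versus CMC-treated animals.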

Mus musculus [6] = assay: Analgesic activity in po dosed Swiss albino mouse assessed as reduction of acetic acid-induced writhing measured every 10 mins after 5 mins of administration; format: functional, organism-based; outline: as §2
Mus musculus [7] = assay: Analgesic activity in Swiss albino mouse assessed as reduction of acetic acid-induced writhing at 20 mg/kg, po measured every 10 mins after 5 mins of administration relative to control; format: functional; parameters: scale not given: the % may be the effect or the level left; outline: as §2
Mus musculus [8] = assay: Analgesic activity in Swiss albino mouse assessed as reduction of acetic acid-induced writhing at 10 mg/kg, po measured every 10 mins after 5 mins of administration relative to control; format: functional; parameters: scale not given: the % may be the effect or the level left; outline: as §2
[9] = Metabolic stability in Sprague-Dawley rat plasma assessed as compound remaining after 60 mins by LC-MS/MS analysis; format: ADME, cell-free; details: read-out: Stability
Outline: (§3)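 Compound (12 µL of 1 mM DMSO solution into 588 µL medium) incubated in PBS pH 7.4, pepsin-free SGF pH 1.5, or EDTA rat plasma. Aliquots taken at 0, 30, 60, 120 min and quenched with ice-cold acetonitrile containing internal standard; parent remaining as percent.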

[10] = Metabolic stability in Sprague-Dawley rat plasma assessed as compound remaining after 120 mins by LC-MS/MS analysis; format: ADME, cell-free; details: read-out: Stability; outline: as §3
[11] = Stability of the compound in phosphate buffer saline assessed as compound remaining at pH 7.4 after 120 mins by LC-MS/MS analysis; format: physicochemical; details: read-out: Stability; outline: as §3
[12] = Stability of the compound in phosphate buffer saline assessed as compound remaining at pH 7.4 after 30 mins by LC-MS/MS analysis; format: physicochemical; details: read-out: Stability
Outline: (§4)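 1 mM DMSO stock added to 0.01 M PBS (pH 7.4) or 0.05 M simulated gastric fluid without pepsin (pH 1.5 with HCl); incubated in hybridisation oven; aliquots at 0, 30, 60, 120 min quenched with ice-cold acetonitrile containing internal standard; parent remaining (%) measured.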

[13] = Stability of the compound in phosphate buffer saline assessed as compound remaining at pH 7.4 after 60 mins by LC-MS/MS analysis; format: physicochemical; details: read-out: Stability; outline: as §4
[14] = Stability of the compound in simulated gastric fluid assessed as compound remaining at pH 1.5 after 120 mins by LC-MS/MS analysis; format: physicochemical; details: read-out: Stability; outline: as §4
[15] = Solubility of the compound in simulated gastric fluid at pH 1.5 after 90 mins by HPLC analysis; format: ADME
Outline: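 DMSO stock (20 mM) diluted 2 µL into 198 µL PBS 0.01 M pH 7.4 or pepsin-free SGF 0.05 M pH 1.5, duplicate wells, shaken 90 min at 300 rpm. Filtrates analysed by HPLC with photodiode-array detection against seven-point standards (1–200 µM).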

[16] = Stability of the compound in simulated gastric fluid assessed as compound remaining at pH 1.5 after 30 mins by LC-MS/MS analysis; format: physicochemical; details: read-out: Stability; outline: as §4
[17] = Stability of the compound in simulated gastric fluid assessed as compound remaining at pH 1.5 after 60 mins by LC-MS/MS analysis; format: physicochemical; details: read-out: Stability; outline: as §4
[18] = Metabolic stability in Sprague-Dawley rat plasma assessed as compound remaining after 30 mins by LC-MS/MS analysis; format: ADME, cell-free; details: read-out: Stability; outline: as §3

Structure (SMILES)	inhibition [1]	inhibition [2]	IC50 [3]	Ratio IC50 (J774)	also measured
Cc1c(CC(=O)NC(CCO)C(=O)O)cc(-c2ccc(S(C)(=O)=O)cc2)n1-c1ccc(F)cc1 (racemic)	89%	19%	> 10 µM	> 16	–
Cc1c(CC(=O)NC(CO)C(=O)O)cc(-c2ccc(S(C)(=O)=O)cc2)n1-c1cccc(F)c1 (racemic)	100%	23%	> 10 µM	> 167	IC50 [4]: 0.068 µM
Cc1c(CC(=O)NC(CO)C(=O)O)cc(-c2ccc(S(C)(=O)=O)cc2)n1-c1ccc(F)cc1 (racemic)	100%	23%	> 10 µM	> 62.5	Activity (Mus musculus [5]): 60%; IC50 [4]: 0.16 µM; Activity (Mus musculus [6]): Dose-dependent effect; Activity (Mus musculus [7]): 59%; Activity (Mus musculus [8]): 27%
Cc1c(CC(=O)NC(CCO)C(=O)O)cc(-c2ccc(S(C)(=O)=O)cc2)n1-c1cccc(F)c1 (racemic)	79%	16%	> 10 µM	> 10	–
Cc1c(CC(=O)OCCO[N+](=O)[O-])cc(-c2ccc(S(C)(=O)=O)cc2)n1-c1cccc(F)c1	–	–	–	–	remaining at 1 h [9]: 0%; remaining at 2 h [10]: 0%; remaining at 2 h [11]: 0.15%; remaining at 0.5 h [12]: 74.1%; remaining at 1 h [13]: 53.6%; remaining at 2 h [14]: 42.8%; solubility at 1.5 h [15]: < 1 µM; remaining at 0.5 h [16]: 80.2%; remaining at 1 h [17]: 65.7%; remaining at 0.5 h [18]: 0%

Now from value to molecule, other results behind:

inhibition [1]	inhibition [2]	IC50 [3]	Structure (SMILES)	Ratio IC50 (J774)	also measured
95%	0%	> 10 µM	Cc1c(CC(=O)NCCO)cc(-c2ccc(S(C)(=O)=O)cc2)n1-c1cccc(F)c1	> 34	–
100%	21%	> 10 µM	Cc1c(CC(=O)NCCCO)cc(-c2ccc(S(C)(=O)=O)cc2)n1-c1ccc(F)cc1	> 147	–
